The target of assay [1] is T1, Alpha-1A adrenergic receptor (Homo sapiens, UniProt P35348).
T1 sequence (P35348 whole entry): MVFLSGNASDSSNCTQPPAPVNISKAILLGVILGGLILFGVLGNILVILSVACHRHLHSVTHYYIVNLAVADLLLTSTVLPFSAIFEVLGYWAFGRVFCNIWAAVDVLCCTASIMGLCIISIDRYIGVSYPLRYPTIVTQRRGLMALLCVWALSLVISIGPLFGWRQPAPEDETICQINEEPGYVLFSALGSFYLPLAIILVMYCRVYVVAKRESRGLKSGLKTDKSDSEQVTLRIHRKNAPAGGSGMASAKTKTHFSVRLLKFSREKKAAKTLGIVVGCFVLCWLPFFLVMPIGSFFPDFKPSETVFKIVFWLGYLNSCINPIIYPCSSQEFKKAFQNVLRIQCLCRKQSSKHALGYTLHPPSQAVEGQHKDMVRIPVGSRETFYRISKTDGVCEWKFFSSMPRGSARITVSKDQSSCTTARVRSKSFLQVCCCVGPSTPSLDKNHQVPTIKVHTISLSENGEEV
As to the kind of experiment: Binding affinity towards cloned human alpha-1A adrenergic receptor was determined using [125]-HEAT as radioligand.

In assay [2] the target is T2, Alpha-2A adrenergic receptor (Homo sapiens) (UniProt P08913).
T2 sequence (whole entry): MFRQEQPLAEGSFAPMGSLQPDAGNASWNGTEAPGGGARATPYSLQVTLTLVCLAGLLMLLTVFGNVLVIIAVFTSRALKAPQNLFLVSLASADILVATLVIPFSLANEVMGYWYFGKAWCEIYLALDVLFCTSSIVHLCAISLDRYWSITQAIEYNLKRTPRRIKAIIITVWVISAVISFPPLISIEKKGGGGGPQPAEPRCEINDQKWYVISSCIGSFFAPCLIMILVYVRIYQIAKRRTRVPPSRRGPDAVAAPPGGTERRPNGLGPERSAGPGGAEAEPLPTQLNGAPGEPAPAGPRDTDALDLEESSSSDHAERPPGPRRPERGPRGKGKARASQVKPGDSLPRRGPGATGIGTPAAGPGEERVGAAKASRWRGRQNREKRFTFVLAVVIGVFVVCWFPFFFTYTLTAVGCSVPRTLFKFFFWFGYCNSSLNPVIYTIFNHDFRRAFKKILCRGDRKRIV
Description: Compound at 1 uM was tested for the inhibition of radioligand [3H]MK-912 binding to recombinant human alpha-2A adrenergic receptor. The method, boiled down:
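Recombinant human α2a or α2c receptors in CHO cell membranes; [3H]MK912, 60 min at 25 °C in 50 mM Tris-HCl, 150 mM NaCl, 5 mM EDTA, pH 7.4; WB4101 (10 μM) for nonspecific binding. Percent inhibition at 1 μM in duplicate; filtration, scintillation counting.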

In assay [3] the target is T3, D(2) dopamine receptor (Homo sapiens, UniProt P14416). Description: Compound at 1 uM was tested for the inhibition of radioligand [3H]spiperone binding to recombinant human Dopamine receptor D2S. The essentials: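 Human D2S in CHO membranes; [3H]spiperone, 37 °C for 120 min in 50 mM Tris-HCl, 150 mM NaCl, 5 mM EDTA, pH 7.4; 10 μM haloperidol for nonspecific binding. Percent inhibition at 1 μM, duplicate; filtration, scintillation counting.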

Assay [4] has as its target T4, Alpha-2B adrenergic receptor (Rattus norvegicus) (UniProt P19328).
T4 sequence (whole entry): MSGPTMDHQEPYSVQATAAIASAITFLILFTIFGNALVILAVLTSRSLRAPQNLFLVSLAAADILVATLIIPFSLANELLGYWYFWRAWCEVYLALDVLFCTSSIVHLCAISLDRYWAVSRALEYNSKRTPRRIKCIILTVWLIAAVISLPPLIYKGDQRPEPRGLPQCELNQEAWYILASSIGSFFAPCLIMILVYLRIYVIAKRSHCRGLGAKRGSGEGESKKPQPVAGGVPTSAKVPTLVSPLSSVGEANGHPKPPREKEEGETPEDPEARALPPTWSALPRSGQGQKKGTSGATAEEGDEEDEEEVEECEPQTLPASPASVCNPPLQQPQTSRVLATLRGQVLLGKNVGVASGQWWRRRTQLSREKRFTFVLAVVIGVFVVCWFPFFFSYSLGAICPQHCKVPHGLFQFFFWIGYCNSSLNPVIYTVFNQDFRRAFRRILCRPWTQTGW
Description: Compound at 1 uM was tested for the inhibition of radioligand [3H]yohimbine binding to rat alpha-2B adrenergic receptor. The method, boiled down: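 Rat kidney cortical membranes; [3H]yohimbine, 25 °C for 30 min, pH 7.4 Tris-HCl/NaCl/EDTA; 10 μM phentolamine for nonspecific binding. Percent inhibition at 1 μM compound, in duplicate; filtration, scintillation counting.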

Assay [5] deals with T3, D(2) dopamine receptor. Description: Compound at 1 uM was tested for the inhibition of radioligand [3H]spiperone binding to recombinant human Dopamine receptor D2L. The method, boiled down: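 D2L (human, CHO-expressed) membranes; [3H]spiperone, 25 °C, 120 min; pH 7.4 Tris-HCl/NaCl/EDTA; nonspecific with 10 μM haloperidol. Compound at 1 μM, percent inhibition in duplicate; filtration, scintillation counting.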

Assay [6] deals with Histamine H1 receptor (Cavia porcellus) (UniProt P31389). Description: Compound at 1 uM was tested for the inhibition of radioligand [3H]pyrilamine binding to central histamine H1 receptor in guinea pig brain. The method, boiled down: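 Central H1 from guinea pig brain membranes; [3H]pyrilamine 25 °C for 60 min, pH 7.4 Tris-HCl/NaCl/EDTA buffer; 1 μM pyrilamine for nonspecific binding. Percent inhibition by compound at 1 μM, duplicate; filtered, scintillation counted.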

In assay [7] the target is T5, D(4) dopamine receptor (Homo sapiens) (UniProt P21917).
T5 sequence (whole entry): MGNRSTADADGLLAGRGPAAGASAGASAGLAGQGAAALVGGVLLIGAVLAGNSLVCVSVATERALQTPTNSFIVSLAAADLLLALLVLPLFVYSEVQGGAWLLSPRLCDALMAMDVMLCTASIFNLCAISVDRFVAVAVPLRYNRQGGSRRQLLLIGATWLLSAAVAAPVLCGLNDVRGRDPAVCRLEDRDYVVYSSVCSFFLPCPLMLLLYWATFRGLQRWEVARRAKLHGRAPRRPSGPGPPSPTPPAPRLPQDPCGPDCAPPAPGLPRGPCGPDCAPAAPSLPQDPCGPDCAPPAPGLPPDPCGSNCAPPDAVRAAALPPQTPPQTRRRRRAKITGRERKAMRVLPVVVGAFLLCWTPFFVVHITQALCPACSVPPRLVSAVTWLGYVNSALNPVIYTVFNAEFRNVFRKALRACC
Description: Compound at 1 uM was tested for the inhibition of radioligand [3H]spiperone binding to recombinant human Dopamine receptor D4.7. The method, boiled down: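 Recombinant human D4.7 in CHO cell membranes; [3H]spiperone for 120 min at 25 °C, pH 7.4 Tris-HCl/NaCl/EDTA; haloperidol (10 μM) for nonspecific binding. Compound at 1 μM, percent inhibition determined in duplicate; filtration, scintillation counting.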

Among the data in ChEMBL document CHEMBL1133729, “Design, synthesis, and structure-activity relationships of phthalimide-phenylpiperazines: a novel series of potent and selective alpha(1)(a)-adrenergic receptor antagonists” (J Med Chem, 2000) are Ki and inhibition values, retold here.

Usually Ki stands for a dissociation constant, usually derived from enzyme kinetics or from competition with a known ligand. A high value points to weaker binding. What is called inhibition is the change of the read-out against control, counted positive when it falls.

Chain of Histamine H1 receptor (Cavia porcellus) (P31389 whole entry): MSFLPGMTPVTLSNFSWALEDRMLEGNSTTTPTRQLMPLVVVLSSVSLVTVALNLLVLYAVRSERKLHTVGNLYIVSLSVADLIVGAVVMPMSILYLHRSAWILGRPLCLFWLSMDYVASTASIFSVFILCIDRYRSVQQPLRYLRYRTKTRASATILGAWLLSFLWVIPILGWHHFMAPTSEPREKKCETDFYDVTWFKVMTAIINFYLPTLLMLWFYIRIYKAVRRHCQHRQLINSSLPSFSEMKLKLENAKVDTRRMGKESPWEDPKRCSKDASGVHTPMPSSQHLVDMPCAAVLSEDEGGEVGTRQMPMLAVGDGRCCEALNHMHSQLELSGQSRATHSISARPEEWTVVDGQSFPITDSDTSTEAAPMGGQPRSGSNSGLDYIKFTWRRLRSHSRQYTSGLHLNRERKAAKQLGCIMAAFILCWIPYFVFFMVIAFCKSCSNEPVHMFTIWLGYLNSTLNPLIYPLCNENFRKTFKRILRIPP
T3 sequence (P14416 whole entry): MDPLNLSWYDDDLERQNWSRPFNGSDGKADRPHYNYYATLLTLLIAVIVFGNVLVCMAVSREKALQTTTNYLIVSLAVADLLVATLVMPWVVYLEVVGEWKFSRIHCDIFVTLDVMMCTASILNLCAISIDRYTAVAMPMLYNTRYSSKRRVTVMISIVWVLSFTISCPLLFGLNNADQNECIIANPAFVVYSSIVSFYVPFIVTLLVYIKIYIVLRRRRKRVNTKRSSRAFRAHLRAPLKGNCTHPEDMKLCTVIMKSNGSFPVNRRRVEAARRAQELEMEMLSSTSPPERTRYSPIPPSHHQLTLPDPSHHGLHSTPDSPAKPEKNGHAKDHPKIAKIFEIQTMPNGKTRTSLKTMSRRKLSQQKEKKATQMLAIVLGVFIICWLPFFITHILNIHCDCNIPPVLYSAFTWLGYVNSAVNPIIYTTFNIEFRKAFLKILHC

Compound `Cc1ccc(N2C(=O)c3ccc(C(=O)NC[C@H](O)CN4CCN(c5ccccc5OC(C)C)CC4)cc3C2=O)cc1` gave a Ki in assay [1] of 0.29 nM. For the same compound, the inhibition turned out to be 19% in assay [2]; 70% in assay [3]; 75% in assay [4]; 68% in assay [5]; 93% in assay [6].
For `CC(C)Oc1ccccc1N1CCN(C[C@@H](O)CNC(=O)c2ccc3c(c2)C(=O)N(c2cccc(F)c2)C3=O)CC1`, the inhibition in assay [7] was 43%; in assay [2], 29%; in assay [3] it was 51%; in assay [4], 70%; in assay [5], 55%; in assay [6], 95%. Further, the Ki in assay [1] came to 1.02 nM.
As for `CCOc1ccccc1OCCN[C@H](C)Cc1ccc(OC)c(S(N)(=O)=O)c1` [TAMSULOSIN], the inhibition in assay [7] was 21%; in assay [2], 82%; in assay [3], 73%; in assay [4], 86%; in assay [5] it was 53%; in assay [6], 18%.
Turning to `CC(C)Oc1ccccc1N1CCN(C[C@@H](O)CNC(=O)c2ccc3c(c2)C(=O)N(c2ccc(N(C)C)cc2)C3=O)CC1`, the inhibition in assay [7] turned out to be 50%; in assay [2] it was 18%; in assay [3], 71%; in assay [4], 73%; in assay [5], 71%; in assay [6], 88%. In addition, the affinity in assay [1] corresponds to a Ki of 0.33 nM.
Consider `COc1ccc(N2C(=O)c3ccc(C(=O)NCCCN4CCN(c5ccccc5OC(C)C)CC4)cc3C2=O)cc1`, for which the inhibition in assay [7] is 32%; in assay [2] it was 80%; in assay [3] it was 87%; in assay [4] it was 79%; in assay [5] it was 83%; in assay [6] it was 97%. The same compound showed a Ki in assay [1] of 0.11 nM.
For the compound `Cc1ccc(N2C(=O)c3ccc(C(=O)NCCCN4CCN(c5ccccc5OC(C)C)CC4)cc3C2=O)cc1`, the inhibition worked out at 20% in assay [7]; 87% in assay [2]; 94% in assay [3]; 66% in assay [4]; 83% in assay [5]; 97% in assay [6]. This compound yielded a Ki in assay [1] of 0.16 nM.
As to `CC(C)Oc1ccccc1N1CCN(CCCNC(=O)c2ccc3c(c2)C(=O)N(c2cccc(F)c2)C3=O)CC1`, the inhibition stood at 69% in assay [7]; 78% in assay [2]; 90% in assay [3]; 78% in assay [4]; 89% in assay [5]; 87% in assay [6]. In assay [1], this compound gave a Ki of 0.41 nM.
